Experimental data: ChEMBL document CHEMBL3632499, “Synthesis and Antiproliferative Activity Evaluation of the Disulfide-Containing Cyclic Peptide Thiochondrilline C and Derivatives” (J Nat Prod, 2015)
In brackets after ≈: the same amount, converted by molar mass.

What was measured:
[1] = Antiproliferative activity against human LOXIMVI cells; format: functional; conditions: LOX IMVI
Outline: (§1)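 Profiled in the National Cancer Institute 60 cancer cell line screen. Reported GI50 is the concentration giving 50% growth inhibition, TGI the concentration giving total growth inhibition, and LC50 the concentration giving 50% net cell killing. Values are averages ± SEM from two independent determinations.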

U-251 = experiment: Antiproliferative activity against human U251 cells; format: functional
Outline: (§2)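 Run in the National Cancer Institute 60 cancer cell line panel. Read-outs: GI50, the concentration causing 50% growth inhibition; TGI, the concentration causing total growth inhibition; LC50, the concentration causing 50% net cell killing. Values are averages ± SEM from two independent determinations.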

[2] = Antiproliferative activity against human COLO205 cells; format: functional; outline: as §1
OVCAR-3 = experiment: Antiproliferative activity against human OVCAR3 cells; format: functional; outline: as §1
[3] = Antiproliferative activity against human BT549 cells; format: functional; outline: as §1
UACC-257 = experiment: Antiproliferative activity against human UACC257 cells; format: functional; outline: as §2
SNB-19 = experiment: Antiproliferative activity against human SNB19 cells; format: functional; outline: as §2
OVCAR-5 = experiment: Antiproliferative activity against human OVCAR5 cells; format: functional; outline: as §1
SW-620 = experiment: Antiproliferative activity against human SW620 cells; format: functional; outline: as §2
HCT-116 = experiment: Antiproliferative activity against human HCT116 cells; format: functional; outline: as §1
SK-MEL-28 = experiment: Antiproliferative activity against human SK-MEL-28 cells; format: functional; outline: as §1
MDA-MB-231 = experiment: Antiproliferative activity against human MDA-MB-231 cells; format: functional; outline: as §1
DU-145 = experiment: Antiproliferative activity against human DU145 cells; format: functional; outline: as §1
HOP-62 = experiment: Antiproliferative activity against human HOP62 cells; format: functional; outline: as §1
[4] = Antiproliferative activity against human RPMI8226 cells; format: functional; outline: as §1
MDA-MB-468 = experiment: Antiproliferative activity against human MDA-MB-468 cells; format: functional; outline: as §1
CCRF-CEM = experiment: Antiproliferative activity against human CCRF-CEM cells; format: functional; outline: as §1
[5] = Antiproliferative activity against human SF295 cells; format: functional; outline: as §1
HL-60(TB) = experiment: Antiproliferative activity against human HL-60(TB) cells; format: functional
Outline: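 Tested in the NCI 60 human cancer cell line panel. GI50 is the concentration giving 50% growth inhibition; TGI (total growth inhibition) and LC50 (50% net cell killing) were also derived. Values are the mean ± SEM of two independent determinations.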

Malme-3M = experiment: Antiproliferative activity against human MALME-3M cells; format: functional; outline: as §1
PC-3 = experiment: Antiproliferative activity against human PC3 cells; format: functional; outline: as §1
ACHN = experiment: Antiproliferative activity against human ACHN cells; format: functional; outline: as §1
[6] = Aqueous solubility of the compound; format: physicochemical; conditions: buffer
SR = experiment: Antiproliferative activity against human SR cells; format: functional; outline: as §2
NCI-H322M = experiment: Antiproliferative activity against human NCI-H322M cells; format: functional; outline: as §1
[7] = Antiproliferative activity against human HOP92 cells; format: functional; outline: as §1
MDA-MB-435 = experiment: Antiproliferative activity against human MDA-MB-435 cells; format: functional; outline: as §1
UO-31 = experiment: Antiproliferative activity against human UO31 cells; format: functional; outline: as §2
M14 = experiment: Antiproliferative activity against human M14 cells; format: functional; outline: as §1
[8] = Half life in mouse liver microsomes; format: ADME
CAKI-1 = experiment: Antiproliferative activity against human Caki1 cells; format: functional; outline: as §1
HCT-15 = experiment: Antiproliferative activity against human HCT15 cells; format: functional; outline: as §1
[9] = read-out: LC50 (the source's name)

## C[C@H](NC(=O)[C@@H]1CSSC[C@@H](NC(=O)c2nc3ccccc3cc2O)C(=O)NCC(=O)N1C)c1ccccc1
[1]
  GI50: 0.7 µM
  TGI: 1.5 µM
[1]; [9]
  CC50: 3.6 µM
U-251
  GI50: 2.5 µM
  TGI: 7.7 µM
U-251; [9]
  CC50: 20.4 µM
[2]; COLO 205
  GI50: 1 µM
  TGI: 2.3 µM
[2]; COLO 205, read-out: LC50 (the source's name)
  CC50: 7.2 µM
OVCAR-3
  GI50: 0.6 µM
  TGI: 1.4 µM
OVCAR-3; [9]
  CC50: 3.1 µM
[3]; BT-549
  GI50: 6.9 µM
  TGI: 16.1 µM
[3]; BT-549, read-out: LC50 (the source's name)
  CC50: 37.6 µM
UACC-257
  GI50: 8.3 µM
  TGI: 27.8 µM
UACC-257; [9]
  CC50: > 50 µM
SNB-19
  GI50: 7.3 µM
  TGI: 19.5 µM
SNB-19; [9]
  CC50: > 50 µM
OVCAR-5
  GI50: 5.2 µM
  TGI: 12.6 µM
OVCAR-5; [9]
  CC50: 29.6 µM
SW-620
  GI50: 1.9 µM
  TGI: 6.3 µM
SW-620; [9]
  CC50: 33.2 µM
HCT-116
  GI50: 1.8 µM
  TGI: 6 µM
HCT-116; [9]
  CC50: 18.3 µM
SK-MEL-28
  GI50: 0.9 µM
  TGI: 9.9 µM
SK-MEL-28; [9]
  CC50: 31.8 µM
MDA-MB-231
  GI50: 1.9 µM
  TGI: 7.9 µM
MDA-MB-231; [9]
  CC50: 26 µM
DU-145
  GI50: 5.8 µM
  TGI: 12.7 µM
DU-145; [9]
  CC50: 27.7 µM
HOP-62
  GI50: 12.2 µM
  TGI: 21 µM
HOP-62; [9]
  CC50: 36.8 µM
[4]; RPMI-8226
  GI50: 5.7 µM
  TGI: 21.6 µM
[4]; RPMI-8226, read-out: LC50 (the source's name)
  CC50: > 50 µM
MDA-MB-468
  GI50: 6 µM
  TGI: 13.3 µM
MDA-MB-468; [9]
  CC50: 29.8 µM
CCRF-CEM
  GI50: 1.9 µM
  TGI: 10.5 µM
CCRF-CEM; [9]
  CC50: > 50 µM
[5]; SF-295
  GI50: 7.4 µM
  TGI: 16.3 µM
[5]; SF-295, read-out: LC50 (the source's name)
  CC50: 35.8 µM
HL-60(TB)
  GI50: 1.2 µM
  TGI: 5.1 µM
HL-60(TB); [9]
  CC50: 38.8 µM
Malme-3M
  GI50: 6.1 µM
  TGI: 14 µM
Malme-3M; [9]
  CC50: 32.3 µM
PC-3
  GI50: 6.1 µM
  TGI: 13.5 µM
PC-3; [9]
  CC50: 30.3 µM
ACHN
  GI50: 4.9 µM
  TGI: 13 µM
ACHN; [9]
  CC50: 31.5 µM
[6]
  solubility: 4.5 µg/mL (≈ 7.93 µM)
SR
  GI50: 0.2 µM
  TGI: 1.2 µM
SR; [9]
  CC50: > 50 µM
NCI-H322M
  GI50: 7.1 µM
  TGI: 20.1 µM
NCI-H322M; [9]
  CC50: > 50 µM
[7]; HOP-92
  GI50: 9.7 µM
  TGI: 18.6 µM
[7]; HOP-92, read-out: LC50 (the source's name)
  CC50: 35.6 µM
MDA-MB-435
  GI50: 0.8 µM
  TGI: 6.6 µM
MDA-MB-435; [9]
  CC50: 22 µM
UO-31
  GI50: 5.8 µM
  TGI: 13.3 µM
UO-31; [9]
  CC50: 30.8 µM
M14
  GI50: 0.3 µM
  TGI: 10.3 µM
M14; [9]
  CC50: > 50 µM
[8]
  half-life: 27 min
CAKI-1
  GI50: 7.3 µM
  TGI: 18.5 µM
CAKI-1; [9]
  CC50: 47.4 µM
HCT-15
  GI50: 2.6 µM
  TGI: 9.7 µM
HCT-15; [9]
  CC50: 25.9 µM
